From ChEMBL document CHEMBL1148311, “Synthesis of novel potent dipeptidyl peptidase IV inhibitors with enhanced chemical stability: interplay between the N-terminal amino acid alkyl side chain and the cyclopropyl group of alpha-aminoacyl-l-cis-4,5-methanoprolinenitrile-based inhibitors” (J Med Chem, 2004) come the findings set out here.

In one series the target is Dipeptidyl peptidase 4 (Sus scrofa, UniProt P22411). The series can be described thus: In vitro inhibition of porcine Dipeptidylpeptidase IV.
Series [1] in a line: Half-life in phosphate buffer at 39.5 C and pH 7.2. The format is ADME. Summed up:
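Aqueous solution stability of the dipeptide nitriles in phosphate buffer, pH 7.2, 39.5 °C. Reaction rate followed as disappearance of starting material by reverse-phase HPLC.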

Dipeptidyl peptidase 4, sequence (P22411 whole entry): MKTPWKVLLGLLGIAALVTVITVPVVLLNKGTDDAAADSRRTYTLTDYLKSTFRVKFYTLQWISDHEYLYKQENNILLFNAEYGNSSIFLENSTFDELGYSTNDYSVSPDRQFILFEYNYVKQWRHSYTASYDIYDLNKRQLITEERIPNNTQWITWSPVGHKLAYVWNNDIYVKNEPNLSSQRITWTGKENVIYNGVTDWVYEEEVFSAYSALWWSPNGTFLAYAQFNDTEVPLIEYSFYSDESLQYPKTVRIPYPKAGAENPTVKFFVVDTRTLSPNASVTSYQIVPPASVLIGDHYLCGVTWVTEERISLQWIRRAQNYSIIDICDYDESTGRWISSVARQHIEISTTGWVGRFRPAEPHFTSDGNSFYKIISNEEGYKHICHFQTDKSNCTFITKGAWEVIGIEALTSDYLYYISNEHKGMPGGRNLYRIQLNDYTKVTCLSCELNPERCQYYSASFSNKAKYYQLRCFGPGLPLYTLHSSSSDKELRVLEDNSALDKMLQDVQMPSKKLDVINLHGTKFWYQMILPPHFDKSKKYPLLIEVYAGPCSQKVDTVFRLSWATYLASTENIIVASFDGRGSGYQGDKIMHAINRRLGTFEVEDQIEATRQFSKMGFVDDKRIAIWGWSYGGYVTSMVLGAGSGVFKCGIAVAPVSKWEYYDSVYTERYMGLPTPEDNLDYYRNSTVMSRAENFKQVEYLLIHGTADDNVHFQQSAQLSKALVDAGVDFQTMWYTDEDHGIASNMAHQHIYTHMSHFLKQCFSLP

As to `CC1(C(N)C(=O)N2C(C#N)C[C@@H]3C[C@@H]32)CCCC1.O=C(O)C(F)(F)F` (some centres undefined), the Ki on Dipeptidyl peptidase 4 came to 7 nM. In series [1], the half-life is 24 h.

In turn, `CC(C)(C)[C@H](N)C(=O)N1C[C@H]2C[C@H]2C1C#N.O=C(O)C(F)(F)F` (some centres undefined) came in with a Ki on Dipeptidyl peptidase 4 of 14 nM. This compound had a half-life in series [1] of 4 h. Compound `CC(C)(C)[C@H](N)C(=O)N1CCC[C@H]1C#N.O=C(O)C(F)(F)F` gave a half-life in series [1] of 27 h. For the compound `CSCC[C@H](N)C(=O)N1C(C#N)C[C@@H]2C[C@@H]21` (some centres undefined), the Ki at Dipeptidyl peptidase 4 came to 135 nM. For `N#CC1C[C@@H]2C[C@@H]2N1C(=O)[C@@H](N)Cc1c[nH]c2ccccc12` (some centres undefined), the Ki at Dipeptidyl peptidase 4 came to 230 nM. `CCC(C)[C@H](N)C(=O)N1C(C#N)C[C@@H]2C[C@@H]21.O=C(O)C(F)(F)F` (some centres undefined) registered a Ki on Dipeptidyl peptidase 4 of 25 nM. Further, the half-life in series [1] is 22 h. In turn, `N#CC1C[C@@H]2C[C@@H]2N1C(=O)C(N)C1CCCC1` (some centres undefined) had a Ki at Dipeptidyl peptidase 4 of 4 nM. Consider `CCC(C)C(N)C(=O)N1CCC[C@H]1C#N.Cl` (some centres undefined), for which the half-life in series [1] is 5 h. The compound `CCC(C)[C@H](N)C(=O)N1C(C#N)C[C@H]2C[C@H]21` (some centres undefined) displayed a Ki at Dipeptidyl peptidase 4 of 1620 nM. Turning to `N#CC1C[C@@H]2C[C@@H]2N1C(=O)[C@@H](N)Cc1ccccc1` (some centres undefined), at Dipeptidyl peptidase 4, the Ki stood at 65 nM. `CC1(C(N)C(=O)N2C(C#N)C[C@@H]3C[C@@H]32)CCCCC1` (some centres undefined) came in with a Ki at Dipeptidyl peptidase 4 of 8 nM.

Turning to `CC(C)(C)[C@H](N)C(=O)N1C(C#N)C[C@@H]2C[C@@H]21` (some centres undefined), the affinity at Dipeptidyl peptidase 4 corresponds to a Ki of 7 nM. Moreover, the half-life in series [1] was 42 h.

With `CN[C@H](C(=O)N1C(C#N)C[C@@H]2C[C@@H]21)C(C)C` (some centres undefined), affinity on Dipeptidyl peptidase 4 was put at a Ki of 1940 nM. Still for that read-out and setting: as for `CC1(C(N)C(=O)N2C(C#N)C[C@@H]3C[C@@H]32)CCC1` (some centres undefined), the figure is 11 nM.

Take `CC(C)[C@H](N)C(=O)N1C[C@H]2C[C@H]2C1C#N.O=C(O)C(F)(F)F` (some centres undefined): the Ki on Dipeptidyl peptidase 4 was 12 nM. Also, in series [1], the half-life is 2 h. As to `N#CC1C[C@@H]2C[C@@H]2N1C(=O)C(N)C1CCC1` (some centres undefined), the affinity on Dipeptidyl peptidase 4, expressed as Ki, was 12 nM. Compound `CCC(C)[C@H](N)C(=O)N1C[C@H]2C[C@H]2C1C#N.O=C(O)C(F)(F)F` (some centres undefined) yielded a Ki at Dipeptidyl peptidase 4 of 15 nM. The half-life in series [1] is 4 h. For `N#CC1C[C@@H]2C[C@@H]2N1C(=O)C(N)C1CCCCC1.O=C(O)C(F)(F)F` (some centres undefined) the same measures were 15 nM and 19 h.

For `CC(C)[C@H](N)C(=O)N1C(C#N)C[C@H]2C[C@H]21.O=C(O)C(F)(F)F` (some centres undefined), on Dipeptidyl peptidase 4, the Ki was found to be 29 nM. In series [1], this compound showed a half-life of 28 h. At Dipeptidyl peptidase 4, `CCC(C)[C@H](N)C(=O)N1CC[C@@H]2C[C@@]21C#N` (some centres undefined) yielded a Ki of 7500 nM. With `N#CC1C[C@@H]2C[C@@H]2N1C(=O)C1CCCCN1` (some centres undefined), on Dipeptidyl peptidase 4, the affinity corresponds to a Ki of 10000 nM.
